Screening data deposited in PubChem by several laboratories.
This is a sample that favours compounds with a hit; in the whole collection about 3% have one here.
Lipid droplet: modulators of hepatic lipid droplet formation; AML12 mouse hepatocytes, oleate lipid droplets, BODIPY imaging; inhibition, % at 6.5 µM; hit rate 0.4% among 240,000; AID 1656;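 active = lipid droplet intensity inhibited by at least 50%, with more than 500 cells counted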
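Technique: fluorescence imaging, 20x objective, two fields per well / Assay system: AML12 hepatocytes (mouse) / Measure: % inhibition of lipid droplet signal / Doses: 6.5 µM single-point dosing / Incubation: overnight exposure / Reagent: 100 µM oleic acid challenge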
GC-B act: GC-B (human) receptor activation | P20594 | HEK293-GC-B cells, CNP EC30, cGMP TR-FRET; 0% at EC30 CNP, 100% saturating CNP | activation, % at 10 µM | hit rate 0.11% among 370,000 | AID 1920062;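 active = activation at 10 µM reaching about 35% in either raw or pattern-adjusted values, limit read from the data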
Target sequence (P20594 whole entry, looked up): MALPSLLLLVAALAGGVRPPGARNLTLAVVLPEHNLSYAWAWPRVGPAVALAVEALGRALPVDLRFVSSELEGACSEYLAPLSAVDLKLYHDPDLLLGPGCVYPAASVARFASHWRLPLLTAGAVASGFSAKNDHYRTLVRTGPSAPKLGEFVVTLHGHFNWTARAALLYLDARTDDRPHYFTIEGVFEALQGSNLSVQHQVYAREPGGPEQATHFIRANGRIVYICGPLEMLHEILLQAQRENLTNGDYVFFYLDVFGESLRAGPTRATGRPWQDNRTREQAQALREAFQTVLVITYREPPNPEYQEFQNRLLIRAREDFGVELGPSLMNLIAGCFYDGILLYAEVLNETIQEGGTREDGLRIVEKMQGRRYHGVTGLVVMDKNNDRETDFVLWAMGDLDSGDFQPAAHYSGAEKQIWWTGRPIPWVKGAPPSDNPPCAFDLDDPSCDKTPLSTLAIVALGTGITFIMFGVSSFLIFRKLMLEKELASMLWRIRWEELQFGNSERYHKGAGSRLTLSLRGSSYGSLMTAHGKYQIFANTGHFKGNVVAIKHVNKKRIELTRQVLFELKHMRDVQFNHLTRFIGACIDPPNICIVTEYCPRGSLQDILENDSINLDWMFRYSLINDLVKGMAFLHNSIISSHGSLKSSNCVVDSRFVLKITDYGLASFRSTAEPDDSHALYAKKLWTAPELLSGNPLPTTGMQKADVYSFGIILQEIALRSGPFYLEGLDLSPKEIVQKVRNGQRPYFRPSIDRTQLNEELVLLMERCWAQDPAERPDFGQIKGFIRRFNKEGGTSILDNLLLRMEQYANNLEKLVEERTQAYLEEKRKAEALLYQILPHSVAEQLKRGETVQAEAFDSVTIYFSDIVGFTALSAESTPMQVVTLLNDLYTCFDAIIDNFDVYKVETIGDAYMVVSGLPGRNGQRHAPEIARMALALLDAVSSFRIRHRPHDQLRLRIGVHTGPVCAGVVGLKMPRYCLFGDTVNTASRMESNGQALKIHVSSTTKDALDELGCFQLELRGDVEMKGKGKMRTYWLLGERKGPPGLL
GASC-1 inh: human JMJD2C demethylase inhibition. GST-JMJD2C(1-420) H3K9me3 demethylation, DELFIA europium. inhibition, % at 2.35 µM. hit rate 0.069% among 330,000. AID 2099;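 active = more than half of a compound's replicate wells show inhibition beyond 50%, single wells judged on their own value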;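 also: signal counts dimethyl H3K9 product captured on neutravidin plate; 0% = median of DMSO wells and 100% = 0.3 times that DMSO median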
GRIN3A LBD mod: modulates the human NR3A ligand-binding domain. Tm shift relative to glycine control, % at 25 µM. NR3A LBD differential scanning fluorimetry, Tm shift; 0% = protein alone, 100% = glycine-bound protein. hit rate 2.5% among 340,000;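 active = melting temperature shift of at least 10% of the positive control shift, at one fixed dose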
NPR1 activator: GC-A (human) enzyme activation; P16066; HEK293 GC-A cells, cGMP TR-FRET, EC30 ANP; 0% at EC30 ANP, 100% saturating ANP; activation, % at 10 µM; hit rate 0.14% among 370,000; in the data active = activation above about 40%
aDG glyco act: alpha-DG glycosylation activation | Pro5-aDG cells, alpha-DG glycosylation AlphaScreen (IIH6); 0% Pro5, 100% B10-LARGE cell signal | activation, % at 10 µM | hit rate 0.22% among 360,000 | AID 624168;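 active = activation of at least 8% versus controls, or a plate z-score of at least 8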;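 also: Pro5 are CHO cells carrying HIG-tagged alpha-DG that lacks glycosylation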
aDG conf: alpha-DG glycosylation activation, confirmation. shares compounds with aDG glyco act. Pro5-aDG cells, IIH6 AlphaLISA; scaled to LARGE-overexpressing B10 cells as 100%. activation, % at 10 µM (by protocol). hit rate 17% among 600. AID 651671;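 active = activation of at least 7% in one or more replicates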;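 also: cells exposed to compound for two days before detection; 0% = DMSO-treated Pro5 cells and 100% = DMSO-treated B10-LARGE cells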
An asterisk follows results filed as active; x = not tested or not shown.

SMILES	Lipid droplet	GC-B act	GASC-1 inh	GRIN3A LBD mod	NPR1 activator	aDG glyco act	aDG conf
COc1ccc(OC)c(C(=O)N(C[C@H]2CC[C@@H]([C@@H]3CC[C@H](CO)O3)O2)C(C(=O)NC(C)(C)C)c2ccc(-c3ccccc3)cc2)c1 (stereo partly specified)	x	-7.2	x	0.8	-1.8	5.8*	0.7
COc1ccc(/C=N/NC(=O)c2cc3cc(OC)c(OC)cc3[nH]2)cc1	-7.3	-0.4	-11.4	3.6	-7.5	-0.3	x
O=C1CC(c2ccccc2)n2nc(NC(=O)C3CCCO3)nc2N1 (stereo unspecified)	x	3.4	5.2	-0.1	6.7	3.1*	-0.5
O=C(N[C@H](Cc1ccccc1)C(=O)O)[C@H]1O[C@@H](n2ccc(=O)[nH]c2=O)[C@H](O)[C@@H]1O	x	7.4	x	x	-2.0	x	x
Cn1c(=O)cc(OCC(=O)N2CCN(c3ccccc3Cl)CC2)c2ccccc21	x	-10.2	x	x	-8.8	x	x
Cc1ccccc1NC(=O)OCCCN1C(=O)CCC12CCC(C)CC2 (stereo unspecified)	x	-7.8	x	x	-2.1	x	x
COc1ccc2cc3cc(C(=O)Nc4cc(OC)c(OC)c(OC)c4)oc3nc2c1	27.6	5.6	-5.6	0.2	2.6	-0.4	x
COc1ccc(N2CCN(Cc3nc(N)nc(Nc4ccccc4OC)n3)CC2)cc1	x	1.7	-5.3	0.3	1.7	12.0*	0.5
O=C(Nc1ccc(Br)cc1)c1ccc(F)c(S(=O)(=O)N2CCN(c3ccccn3)CC2)c1	9.1	-1.6	-2.9	7.4	-2.7	8.5*	1.6
CC1CCCCC1NC(=O)Cc1ccc(S(=O)(=O)N2CCOCC2)s1 (stereo unspecified)	x	-1.3	-5.8	4.5	0.5	6.0*	-0.8
Cc1cc(Cl)ccc1OCc1nnc(-c2ccccc2C)o1	x	-2.7	x	4.5	-1.6	0.2	x
CN1CC[n+]2cnc3ccccc3c21	-4.6	5.1	2.1	1.0	8.3	6.2*	-0.8
COc1cc(/C=N/Nc2nc(C)cc(C)n2)ccc1OC(=O)c1ccco1	1.0	13.2	-4.1	-4.5	7.1	-0.2	x
OC1(c2cccc(C(F)(F)F)c2)CCN(Cc2nnnn2Cc2ccccc2)CC1	4.7	-1.0	36.2	-25.1	-4.8	0.4	x
CCOc1ccc(C(=O)Nc2nc3ccccc3[nH]2)cc1OCC	11.7	2.0	-0.4	-0.5	12.4	7.9*	1.1
Cc1ccc2c(c1)NC(=O)C(CC(=O)NCCCN1CCN(c3cc(Cl)ccc3C)CC1)O2 (stereo unspecified)	1.4	-17.0	-10.0	-0.2	-25.2	14.0*	0.5
CC(Sc1nncs1)C(=O)Nc1ccc(S(=O)(=O)Nc2ncccn2)cc1 (stereo unspecified)	x	-3.9	-1.0	0.3	2.1	0.2	x
COc1ccc(Cl)cc1C(=O)Nc1ccc(OCC(=O)N2CCOCC2)cc1	8.7	-3.1	5.5	-0.5	-1.9	0.1	x
Cc1cc2ncc(S(=O)(=O)c3ccccc3)c(N)n2n1	x	-6.2	-12.9	1.7	1.7	6.3*	0.7
COc1cccc(-c2nc3nc(C)cc(C)n3c2NCc2ccccc2)c1	x	-3.3	x	x	-8.5	5.3*	1.2
NNc1nnc2c3cc(F)ccc3n(Cc3ccccc3)c2n1	-8.5	4.0	15.5	-1.8	5.7	5.1*	0.1
COC(=O)CN(C(=S)Nc1ccc(F)cc1)C1CC(=O)N(c2ccccc2)C1=O (stereo unspecified)	-3.1	9.7	-0.7	2.6	2.9	-0.4	x
Cc1ccccc1Cn1c(C)nc2ccccc21	-24.4	0.0	0.6	0.3	6.3	3.3*	1.8
Cc1ccc(Cn2nnc3c2-c2ccccc2S(=O)(=O)N(C(C)(C)C)C3)cc1	x	2.0	x	x	-1.8	x	x
Cc1c(C(=O)NCc2cccc(Cl)c2)sc(=O)n1Cc1cccc(F)c1	x	-1.1	x	x	-1.2	6.8*	0.3
SMILES	Lipid droplet	GC-B act	GASC-1 inh	GRIN3A LBD mod	NPR1 activator	aDG glyco act	aDG conf
C[C@H](CO)N1C[C@H](C)[C@@H](CN(C)C(=O)NC2CCCCC2)Oc2ccc(NS(=O)(=O)c3cn(C)cn3)cc2C1=O	x	-0.1	3.7	-4.2	2.4	0.5	x
Cc1csc(NC(=O)C2CCCN(S(=O)(=O)c3ccc4c(c3)oc(=O)n4C)C2)n1 (stereo unspecified)	x	4.8	2.4	1.6	-0.5	9.1*	-0.4
O=C(NCC[C@@H]1CC[C@@H](NS(=O)(=O)c2ccccc2)[C@@H](CO)O1)c1cc(Cl)cc(Cl)c1	x	0.3	x	x	0.4	7.7*	-0.1
COc1cc(-c2nnc(COc3ccc(Cl)cc3C)o2)cc(OC)c1OC	12.5	-9.3	-54.9	-1.5	6.7	6.8*	0.6
CCOC(=O)c1ccc(NC(=O)COc2ccccc2CNCCc2ccccc2)cc1	-1.1	-10.3	-0.5	-3.0	-17.4	5.8*	2.6
Cc1cccc(NC(=O)NN(C(=O)c2ccccc2Cl)C(C)(C)C)c1	x	-2.7	x	x	-0.5	x	x
Cc1ccc(CNC2CCC23CCC(c2ccccc2)CC3)o1 (stereo unspecified)	x	-5.7	x	x	-4.3	x	x
CN(CC(=O)Nc1cccc(Cl)c1)S(=O)(=O)c1ccc2[nH]c(=O)oc2c1	-18.9	-2.3	-0.6	5.7	1.2	5.7*	-0.7
CC(=O)NC1CCCCN(Cc2cccc(F)c2)C1=O (stereo unspecified)	x	2.7	x	x	0.7	x	x
CCCCOCC1CN(CCCC)S(=O)(=O)c2c(Oc3ccc(C(C)C)cc3)cccc2O1 (stereo unspecified)	x	-1.1	x	x	-2.5	x	x
Cc1cccc(NC(=O)c2cccc([N+](=O)[O-])c2O)c1C	x	5.1	x	-11.2	-1.5	-0.1	x
COCCNc1nc(NCCOc2ccccc2)c2sc(-c3ccccc3)cc2n1	x	8.3	x	x	9.6	7.6*	6.9*
COC(=O)c1ccc(CNC(=O)Cn2cnc3c(NCc4ccccc4)ncnc32)cc1	x	2.0	x	4.5	4.5	8.3*	1.0
CCOC(=O)C(=CNc1cc(C)nn1-c1ccc(C)cc1)C(=O)OCC	-7.7	16.1	1.7	-1.5	8.6	4.7*	1.1
Nn1cc(-c2ccccc2)nc1SCC(=O)NC1CCS(=O)(=O)C1 (stereo unspecified)	x	6.4	-9.2	-1.7	-5.6	6.9*	1.2
Cc1cccc(/C=C2/Sc3ccc(C(=O)NCCN4CCCC4)cc3NC2=O)c1	-2.1	-4.7	9.4	-7.5	8.2	8.2*	7.8*
CCOC(=O)c1cnc(SCC(=O)Nc2cc(OC)ccc2OC)nc1N	-10.8	5.5	4.5	4.2	4.2	6.7*	0.1
CCN(CCCNC(=O)C1CCN(S(=O)(=O)c2cccc3nonc23)CC1)Cc1ccccc1	-4.8	-7.8	-7.7	9.6	-1.0	8.3*	0.0
